Reference: publication PMC3694763 (Angewandte Chemie (International Ed. in English), 2012)
One block for each substance: values may come before it.

Legend:
factor Xa = factor Xa (Homo sapiens, UniProt P00742); assay: Determination of kcat/Km, cleavage by factor Xa; assay type: biochemical; details: for kcat/Km for factor Xa: 150 mM NaCl, 20 mM Tris pH 7.5, 2 mM CaCl2, 1% BSA, 37°C, Cy5 fluorescence
plasmin = plasmin (Homo sapiens, UniProt P00747); assay: Determination of kcat/Km, cleavage by plasmin; assay type: biochemical; details: for selectivity for thrombin over plasmin (ratio of kcat/Km): kcat/Km thrombin versus plasmin
[1] = biological target: thrombin activity in developing blood clots (Mus musculus, UniProt P19221); assay: Tail-clip model, ratiometric Cy5/Cy7 imaging of developing blood clots; assay type: in vivo; details: mouse tail clot
thrombin [2] = biological target: T1, thrombin (Homo sapiens, UniProt P00734); assay: Determination of kcat/Km, cleavage by thrombin; assay type: biochemical; details: PPRSFL replaced with norleucine-TPRSFL
MMP-9 = MMP-9 (Homo sapiens, UniProt P14780); assay: Addition of purified MMP-9 to developing blood pools of injected mice; assay type: in vivo, mouse; details: blood pool of injected mice; MMP-9 1 µl of 1.5 µM, 10 minutes
[3] = system: pro-coagulation enzymes (thrombin, plasmin, factor Xa); assay type: biochemical; details: 1 µM RACPP, 50 nM enzyme, 37°C; tricine gel, Cy5/Cy7 ratio image
Outline: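 Each ratiometric probe was incubated separately with purified enzyme for set times. Cleavage products were separated on tricine-SDS polyacrylamide gels. Gels were imaged multispectrally with 620 nm excitation, collecting Cy5 (660–720 nm) and Cy7 (760–830 nm) emission. Cy5 images were divided by Cy7 images and pseudocoloured from blue (ratio minimum) to red (ratio maximum).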

thrombin [4] = biological target: T1, thrombin; assay type: biochemical; details: probe diluted in mouse plasma
Outline: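 Probe construction: Cy5 sits on the polycationic domain and the Cy7 acceptor on the polyanionic domain, joined by a thrombin-cleavable linker, so the intact probe undergoes FRET. Emission spectra were recorded in mouse plasma in a cuvette spectrofluorometer before and after adding purified thrombin. Cy5 emission peaks near 670 nm and Cy7 re-emission near 780 nm.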

Sequence of plasmin (P00747 97-580 limits assumed, species assumed): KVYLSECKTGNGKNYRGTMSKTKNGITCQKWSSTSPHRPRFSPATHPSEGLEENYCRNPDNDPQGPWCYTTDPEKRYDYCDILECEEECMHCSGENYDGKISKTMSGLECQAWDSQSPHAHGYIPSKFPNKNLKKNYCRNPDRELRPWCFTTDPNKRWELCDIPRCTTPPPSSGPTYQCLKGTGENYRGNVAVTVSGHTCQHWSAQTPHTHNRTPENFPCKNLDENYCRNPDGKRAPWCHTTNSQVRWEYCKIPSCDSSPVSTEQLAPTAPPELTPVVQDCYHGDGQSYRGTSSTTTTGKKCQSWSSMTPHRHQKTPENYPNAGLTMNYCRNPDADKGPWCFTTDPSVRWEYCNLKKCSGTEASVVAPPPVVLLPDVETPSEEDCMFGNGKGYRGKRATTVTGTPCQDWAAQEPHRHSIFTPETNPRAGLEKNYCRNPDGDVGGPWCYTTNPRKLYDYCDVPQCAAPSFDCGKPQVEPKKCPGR
Sequence of plasmin (P00747 581-810 limits assumed, species assumed): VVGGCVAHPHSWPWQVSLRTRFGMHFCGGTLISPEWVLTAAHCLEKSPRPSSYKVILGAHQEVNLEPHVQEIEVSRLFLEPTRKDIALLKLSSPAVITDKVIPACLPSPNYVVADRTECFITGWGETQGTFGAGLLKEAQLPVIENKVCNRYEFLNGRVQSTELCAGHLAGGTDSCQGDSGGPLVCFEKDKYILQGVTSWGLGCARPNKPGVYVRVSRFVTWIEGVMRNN
Sequence of factor Xa (P00742 41-179 limits assumed): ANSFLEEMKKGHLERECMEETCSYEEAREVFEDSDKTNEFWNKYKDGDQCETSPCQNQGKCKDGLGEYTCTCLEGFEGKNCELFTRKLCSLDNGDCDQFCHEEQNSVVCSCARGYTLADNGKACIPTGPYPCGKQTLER
Sequence of factor Xa (P00742 235-488 limits assumed): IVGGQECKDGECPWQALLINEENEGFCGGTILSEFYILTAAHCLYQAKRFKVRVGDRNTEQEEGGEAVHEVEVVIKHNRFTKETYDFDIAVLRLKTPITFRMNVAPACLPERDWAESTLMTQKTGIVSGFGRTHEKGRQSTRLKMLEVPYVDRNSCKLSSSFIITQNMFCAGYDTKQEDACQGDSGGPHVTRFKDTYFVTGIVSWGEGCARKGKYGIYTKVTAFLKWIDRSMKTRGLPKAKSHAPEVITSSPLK
Sequence of MMP-9 (P14780 107-707): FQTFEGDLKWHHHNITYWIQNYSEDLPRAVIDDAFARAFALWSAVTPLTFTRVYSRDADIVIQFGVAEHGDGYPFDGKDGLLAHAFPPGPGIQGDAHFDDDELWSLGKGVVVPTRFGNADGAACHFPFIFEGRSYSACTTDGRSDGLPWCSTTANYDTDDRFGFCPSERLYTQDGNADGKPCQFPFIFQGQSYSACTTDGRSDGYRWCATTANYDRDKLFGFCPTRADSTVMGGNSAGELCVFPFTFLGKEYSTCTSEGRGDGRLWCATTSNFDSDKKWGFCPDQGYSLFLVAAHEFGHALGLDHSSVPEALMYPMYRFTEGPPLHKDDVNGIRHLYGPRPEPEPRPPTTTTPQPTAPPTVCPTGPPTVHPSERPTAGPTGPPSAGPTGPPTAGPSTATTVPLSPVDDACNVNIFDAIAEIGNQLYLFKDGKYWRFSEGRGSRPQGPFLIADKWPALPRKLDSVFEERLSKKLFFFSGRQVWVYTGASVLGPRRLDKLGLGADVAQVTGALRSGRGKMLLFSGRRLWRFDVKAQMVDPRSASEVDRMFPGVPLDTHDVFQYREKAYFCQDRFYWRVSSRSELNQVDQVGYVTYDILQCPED

Substance: Cy7-NH-e9-c(S-Peg12)oDPRSFL-r9-c(Cy5)-CONH2 [RACPPDPRSFL]
- kcat/Km for factor Xa (factor Xa): 6200 M⁻¹ s⁻¹
- selectivity for thrombin over factor Xa (ratio of kcat/Km) (factor Xa; kcat/Km thrombin versus factor Xa): less than 2 fold
- kcat/Km for plasmin (plasmin; 150 mM NaCl, 20 mM Tris pH 7.5, 2 mM CaCl2, 1% BSA, 37°C, Cy5 fluorescence): 10000 M⁻¹ s⁻¹
- selectivity for thrombin over plasmin (ratio of kcat/Km) (plasmin): less than 2 fold

Substance: Cy7-NH-e9-c(S-Peg12)oNLeTPRSFL-r9-c(Cy5)-CONH2 [RACPPNleTPRSFL]
- Cy5/Cy7 ratio at 15 minutes post injury ([1]; 10 nmol): 7.2
- change of Cy5/Cy7 ratio at 15 minutes post injury ([1]; 10 nmol): tenfold
- Cy5/Cy7 ratio at one minute post injury ([1]; 10 nmol, n = 3, mean (±SD)): 0.75(±0.11)
- Cy5/Cy7 ratio at five minutes post injury ([1]; 10 nmol, n = 3, p = 0.01 vs one minute): 3.1(±0.45)
- selectivity for thrombin over plasmin (ratio of kcat/Km) (plasmin): 52.5 fold
- acceleration of thrombin cleavage relative to RACPPPPRSFL (thrombin [2]): approximately 90 fold

- Cy5/Cy7 emission ratio at the wound site over 40 minutes of clotting ([1]; 10 nmol control probe): low and stable
- ratiometric contrast after local addition of purified MMP-9 (MMP-9): spectacular local ratiometric contrast
Substance: Cy7-NH-e9-c(S-Peg12)oPLGC(Me)AG-r9-c(Cy5)-CONH2 [RACPPPLGC(Me)AG]
- cleavage by thrombin, plasmin, factor Xa on SDS-PAGE (selectivity) [3]: not cleaved by any of the pro-coagulation enzymes

Substance: Cy7-NH-e9-c(S-Peg12)oPPRSFL-r9-c(Cy5)-CONH2 [RACPPPPRSFL]
- change in Cy5/Cy7 ratio from one to five minutes post injury ([1]; 10 nmol): no significant change
- time post injury at which a Cy5/Cy7 ratio increase was detectable ([1]; 10 nmol probe): 10 min
- kcat/Km for factor Xa (factor Xa): no detectable activity
- selectivity for thrombin over plasmin (ratio of kcat/Km) (plasmin): 14.3 fold
- change in the Cy5/Cy7 emission ratio on addition of purified thrombin (thrombin [4]; cuvet spectrofluorometer): 34 fold
- increase in Cy5 emission on addition of purified thrombin (thrombin [4]; approx. 670 nm): 8.8 fold
- decrease in Cy7 re-emission on addition of purified thrombin (thrombin [4]; approx. 780 nm): 3.8 fold
- cleavage by thrombin, plasmin, factor Xa on SDS-PAGE (selectivity) [3]: selective for thrombin

- effect on cleavage and ratio change of RACPPNleTPRSFL ([1]; lepirudin 0.5 mg/mouse immediately prior to probe injection): inhibited the cleavage and ratio change
Substance: lepirudin [reference compound]
